# Source: ChEMBL document CHEMBL2380281, “Synthesis of proline analogues as potent and selective cathepsin S inhibitors” (Bioorg Med Chem Lett, 2013)
# Calls of active or inactive are those of the source. The rule behind the calls is not given here.
# Key:
# Cathepsin S [1] = molecular target: T1, Cathepsin S (Homo sapiens, UniProt P25774); assay: Inhibition of human cathepsin-S
# Mus musculus = assay: Antiarthritic activity in DBA1/J mouse assessed as decrease in collagen-induced arthritis score and degree of paw swelling at 30 mg/kg, po qd for 14 days; type: functional, organism-based; parameters: dose 30 mg/kg
# In short: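 Male DBA1/J mice (8 weeks, n = 7/group) immunized intradermally at tail base with bovine type II collagen in complete Freund's adjuvant, boosted 3 weeks later with collagen in incomplete Freund's adjuvant. Oral dosing once daily at 30 mg/kg in 10% hydroxypropyl-β-cyclodextrin/water, or vehicle, for 14 days. Arthritis score and paw swelling graded per paw every 2–3 days for 2 weeks from day 10 post-boost.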
# [2] = Oral bioavailability in beagle dog at 10 mg/kg; type: ADME, organism-based, Canis lupus familiaris; details: in vivo
# In short: (§1)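 Male beagle dogs aged 14 months dosed once, 10 mg/kg orally or 1 mg/kg intravenously, n = 3 per route; pharmacokinetic parameters calculated.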
# [3] = Cmax in beagle dog at 1 mg/kg, iv and 10 mg/kg, po; type: ADME, organism-based, Canis lupus familiaris; details: in vivo; in short: as §1
# [4] = Half life in beagle dog at 1 mg/kg, iv and 10 mg/kg, po; type: ADME, organism-based, Canis lupus familiaris; details: in vivo; in short: as §1
# [5] = AUC (0 to 24 hrs) in beagle dog at 1 mg/kg, iv and 10 mg/kg, po; type: ADME, organism-based, Canis lupus familiaris; details: plasma; in short: as §1
# [6] = Oral bioavailability in Sprague-Dawley rat at 10 mg/kg; type: ADME, organism-based; details: in vivo
# In short: (§2)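 Male Sprague–Dawley rats, 7 weeks of age, received one oral dose of 10 mg/kg or one intravenous dose of 5 mg/kg (n = 3 each); pharmacokinetic parameters determined.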
# [7] = Half life in Sprague-Dawley rat at 5 mg/kg, iv and 10 mg/kg, po; type: ADME, organism-based; details: in vivo; in short: as §2
# [8] = Cmax in Sprague-Dawley rat at 5 mg/kg, iv and 10 mg/kg, po; type: ADME, organism-based; details: in vivo; in short: as §2
# [9] = AUC (0 to 24 hrs) in Sprague-Dawley rat at 5 mg/kg, iv and 10 mg/kg, po; type: ADME, organism-based; details: plasma; in short: as §2
# [10] = Oral bioavailability in ICR mouse at 10 mg/kg; type: ADME, organism-based; details: in vivo
# In short: (§3)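 Single dose given orally (10 mg/kg) or intravenously (5 mg/kg) to male ICR mice, 7 weeks old, n = 3 per route; pharmacokinetic parameters derived from these dosings.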
# [11] = Half life in ICR mouse at 5 mg/kg, iv and 10 mg/kg, po; type: ADME, organism-based; details: in vivo; in short: as §3
# [12] = Cmax in ICR mouse at 5 mg/kg, iv and 10 mg/kg, po; type: ADME, organism-based; details: in vivo; in short: as §3
# [13] = AUC (0 to 24 hrs) in ICR mouse at 5 mg/kg, iv and 10 mg/kg, po; type: ADME, organism-based; details: plasma; in short: as §3
# Cytochrome P450 2D6 = Cytochrome P450 2D6 (Homo sapiens, UniProt P10635); assay: Inhibition of CYP2D6 (unknown origin) by fluorescence detection method; type: ADME
# Sequence of Cytochrome P450 2D6 (P10635 whole entry): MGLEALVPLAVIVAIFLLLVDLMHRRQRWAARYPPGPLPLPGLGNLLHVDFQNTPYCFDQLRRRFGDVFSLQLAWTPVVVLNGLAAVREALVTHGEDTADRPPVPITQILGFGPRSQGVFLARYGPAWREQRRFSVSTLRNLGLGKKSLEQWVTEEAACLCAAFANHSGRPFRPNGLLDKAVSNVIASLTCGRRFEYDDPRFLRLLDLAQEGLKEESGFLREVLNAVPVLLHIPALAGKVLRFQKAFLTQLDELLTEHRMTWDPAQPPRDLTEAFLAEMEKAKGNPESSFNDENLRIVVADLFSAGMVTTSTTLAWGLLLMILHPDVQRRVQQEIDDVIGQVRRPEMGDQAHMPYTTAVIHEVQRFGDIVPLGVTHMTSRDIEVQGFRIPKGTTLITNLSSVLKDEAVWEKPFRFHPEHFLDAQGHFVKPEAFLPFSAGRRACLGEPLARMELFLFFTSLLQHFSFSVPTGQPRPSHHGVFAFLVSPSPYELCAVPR
# Cytochrome P450 2C19 = Cytochrome P450 2C19 (Homo sapiens, UniProt P33261); assay: Inhibition of CYP2C19 (unknown origin) by fluorescence detection method; type: ADME
# Sequence of Cytochrome P450 2C19 (P33261 whole entry): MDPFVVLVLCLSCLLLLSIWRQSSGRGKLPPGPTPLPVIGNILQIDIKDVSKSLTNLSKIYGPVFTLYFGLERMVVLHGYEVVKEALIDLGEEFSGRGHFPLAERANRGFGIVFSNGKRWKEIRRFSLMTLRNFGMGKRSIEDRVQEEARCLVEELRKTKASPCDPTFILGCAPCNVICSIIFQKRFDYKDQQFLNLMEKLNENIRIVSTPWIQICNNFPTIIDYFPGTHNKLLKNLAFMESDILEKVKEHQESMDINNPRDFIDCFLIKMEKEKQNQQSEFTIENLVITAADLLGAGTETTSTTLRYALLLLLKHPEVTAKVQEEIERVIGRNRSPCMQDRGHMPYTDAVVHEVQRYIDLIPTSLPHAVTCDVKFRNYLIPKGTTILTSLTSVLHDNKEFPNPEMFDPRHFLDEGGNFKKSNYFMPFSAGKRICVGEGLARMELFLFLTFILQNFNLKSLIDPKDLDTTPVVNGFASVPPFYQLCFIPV
# Cytochrome P450 1A2 = molecular target: T2, Cytochrome P450 1A2 (Homo sapiens, UniProt P05177); assay: Inhibition of CYP1A2 (unknown origin) by fluorescence detection method; type: ADME
# T2 sequence (P05177 whole entry): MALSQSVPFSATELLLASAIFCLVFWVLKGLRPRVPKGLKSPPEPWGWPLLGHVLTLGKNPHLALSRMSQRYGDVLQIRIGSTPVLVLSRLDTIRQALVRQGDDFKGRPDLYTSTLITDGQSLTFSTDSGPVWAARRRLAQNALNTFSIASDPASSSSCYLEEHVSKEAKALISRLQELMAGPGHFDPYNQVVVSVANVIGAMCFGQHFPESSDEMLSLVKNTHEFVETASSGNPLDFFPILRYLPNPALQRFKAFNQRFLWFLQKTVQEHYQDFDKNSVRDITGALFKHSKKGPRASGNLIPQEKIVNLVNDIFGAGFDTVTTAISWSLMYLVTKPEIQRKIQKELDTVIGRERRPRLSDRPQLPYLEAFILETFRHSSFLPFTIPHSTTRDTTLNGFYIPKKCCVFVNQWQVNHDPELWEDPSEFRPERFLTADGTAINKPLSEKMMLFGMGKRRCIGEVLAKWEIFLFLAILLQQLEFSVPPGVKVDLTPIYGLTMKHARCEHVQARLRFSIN
# Cytochrome P450 2C9 = Cytochrome P450 2C9 (Homo sapiens, UniProt P11712); assay: Inhibition of CYP2C9 (unknown origin) by fluorescence detection method; type: ADME
# Sequence of Cytochrome P450 2C9 (P11712 whole entry): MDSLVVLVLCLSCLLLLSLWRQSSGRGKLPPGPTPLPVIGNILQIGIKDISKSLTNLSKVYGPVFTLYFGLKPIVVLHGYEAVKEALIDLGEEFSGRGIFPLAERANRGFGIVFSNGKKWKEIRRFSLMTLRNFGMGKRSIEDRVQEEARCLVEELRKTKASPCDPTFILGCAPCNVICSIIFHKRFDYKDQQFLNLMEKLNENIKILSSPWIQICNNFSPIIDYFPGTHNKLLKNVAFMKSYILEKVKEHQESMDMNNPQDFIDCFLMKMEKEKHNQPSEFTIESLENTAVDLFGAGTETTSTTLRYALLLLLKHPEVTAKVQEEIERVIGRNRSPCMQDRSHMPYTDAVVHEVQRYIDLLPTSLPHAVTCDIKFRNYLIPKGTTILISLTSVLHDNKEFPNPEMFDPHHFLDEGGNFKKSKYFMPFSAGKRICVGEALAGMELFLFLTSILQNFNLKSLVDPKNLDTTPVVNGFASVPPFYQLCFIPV
# Cytochrome P450 3A4 = Cytochrome P450 3A4 (Homo sapiens, UniProt P08684); assay: Inhibition of CYP3A4 (unknown origin) by fluorescence detection method; type: ADME
# Sequence of Cytochrome P450 3A4 (P08684 whole entry): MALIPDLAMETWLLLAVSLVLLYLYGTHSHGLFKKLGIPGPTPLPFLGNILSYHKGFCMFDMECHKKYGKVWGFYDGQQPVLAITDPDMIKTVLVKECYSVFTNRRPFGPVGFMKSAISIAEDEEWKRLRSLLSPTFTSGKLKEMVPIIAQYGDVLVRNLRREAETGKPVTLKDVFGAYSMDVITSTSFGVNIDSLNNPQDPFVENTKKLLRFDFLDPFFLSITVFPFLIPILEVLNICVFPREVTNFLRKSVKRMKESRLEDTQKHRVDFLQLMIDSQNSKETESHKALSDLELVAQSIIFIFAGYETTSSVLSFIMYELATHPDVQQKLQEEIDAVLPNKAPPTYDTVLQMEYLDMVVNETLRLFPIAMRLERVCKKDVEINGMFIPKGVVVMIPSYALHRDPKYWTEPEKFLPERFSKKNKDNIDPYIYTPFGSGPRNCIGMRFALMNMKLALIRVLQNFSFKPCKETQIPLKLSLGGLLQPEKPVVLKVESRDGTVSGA
# [14] = Metabolic stability in mouse liver microsomes assessed as compound remaining at 5 uM after 60 mins; type: ADME, Microsome; details: read-out: Stability
# In short: (§4)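 Compound at 5 µM incubated 60 min with mouse, rat, dog or human liver microsomes, in duplicate; result given as percentage of parent remaining.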
# [15] = Metabolic stability in rat liver microsomes assessed as compound remaining at 5 uM after 60 mins; type: ADME, Microsome; details: read-out: Stability; in short: as §4
# [16] = Metabolic stability in dog liver microsomes assessed as compound remaining at 5 uM after 60 mins; type: ADME, Canis lupus familiaris, Microsome; details: read-out: Stability; in short: as §4
# [17] = Metabolic stability in human liver microsomes assessed as compound remaining at 5 uM after 60 mins; type: ADME, Microsome; details: read-out: Stability; in short: as §4
# Cathepsin S [18] = molecular target: T1, Cathepsin S; assay: Inhibition of cathepsin-S in human Jiyoye cells assessed as conversion of invariant chain Lip10 to CLIP; type: cell-based
# In short: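 Jiyoye cells were stimulated with IFN-γ and treated with the inhibitor at 1, 10, 100 and 1000 nM, alongside untreated controls. The read-out was Lip10 accumulation.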
# Cathepsin K = molecular target: T3, Cathepsin K (Homo sapiens, UniProt P43235); assay: Inhibition of human cathepsin-K
# T3 sequence (P43235 whole entry): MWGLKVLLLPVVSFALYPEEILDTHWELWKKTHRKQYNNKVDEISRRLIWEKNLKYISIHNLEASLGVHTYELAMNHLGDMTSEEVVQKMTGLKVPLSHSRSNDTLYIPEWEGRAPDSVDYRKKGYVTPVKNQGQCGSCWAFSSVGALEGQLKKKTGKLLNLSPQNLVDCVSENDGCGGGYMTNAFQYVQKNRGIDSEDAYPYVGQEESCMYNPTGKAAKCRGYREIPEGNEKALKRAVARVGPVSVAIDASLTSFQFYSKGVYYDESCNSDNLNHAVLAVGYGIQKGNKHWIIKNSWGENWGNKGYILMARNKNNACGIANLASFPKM
# In short: (§5)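 Human cathepsin B and K activity measured with a SensoLyte 520 cathepsin activity assay kit; LHVS as pan-cathepsin positive control.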
# Cathepsin B = Cathepsin B (Homo sapiens, UniProt P07858); assay: Inhibition of human cathepsin-B; in short: as §5
compound,measurement,setting,value
CCC(NC(=O)[C@@H]1C[C@@H](S(=O)(=O)c2ccccc2)CN1C(=O)C(F)(F)F)C(=O)c1nc2ccccc2o1 (stereo partly drawn),IC50,Cathepsin S [1],2.7 nM
CCC(NC(=O)[C@@H]1C[C@@H](S(=O)(=O)c2ccc(-n3cccn3)cc2)CN1C(C)=O)C(=O)c1nc2ccccc2o1 (stereo partly drawn),IC50,Cathepsin S [1],3.2 nM
CC(=O)N1C[C@H](S(=O)(=O)c2ccccc2)C[C@H]1C(=O)NC(Cc1ccccc1)C(=O)c1nc2ccccc2o1 (stereo partly drawn),IC50,Cathepsin S [1],> 100 nM
CC[C@@H](NC(=O)[C@@H]1C[C@@H](S(=O)(=O)c2ccccc2)CN1C(C)=O)C(=O)c1nc2ccccc2o1,IC50,Cathepsin S [1],4.3 nM
CCC(NC(=O)[C@@H]1C[C@@H](S(=O)(=O)c2ccc(F)cc2)CN1C(C)=O)C(=O)c1nc2ccccc2o1 (stereo partly drawn),IC50,Cathepsin S [1],3.2 nM
CCC(NC(=O)[C@@H]1C[C@@H](Sc2ccccc2)CN1C(C)=O)C(=O)c1nc2ccccc2o1 (stereo partly drawn),IC50,Cathepsin S [1],20.7 nM
CC[C@H](NC(=O)[C@@H]1C[C@@H](S(=O)(=O)c2ccccc2)CN1C(C)=O)C(=O)c1nc2ccccc2o1,Activity,Mus musculus,Active
same,bioavailability,[2],48.6%
same,Cmax,[3],3820 ng/mL
same,half-life,[4],3.7 h
same,AUC(0-t),[5],5050 ng·h/mL
same,bioavailability,[6],64.8%
same,half-life,[7],2.1 h
same,Cmax,[8],3520 ng/mL
same,AUC(0-t),[9],7250 ng·h/mL
same,bioavailability,[10],28.7%
same,half-life,[11],1.6 h
same,Cmax,[12],1910 ng/mL
same,AUC(0-t),[13],1030 ng·h/mL
same,IC50,Cytochrome P450 2D6,> 20000 nM
same,IC50,Cytochrome P450 2C19,> 20000 nM
same,IC50,Cytochrome P450 1A2,> 20000 nM
same,IC50,Cytochrome P450 2C9,5000 nM
same,IC50,Cytochrome P450 3A4,9950 nM
same,"remaining at 1 h, 5 µM",[14],37%
same,"remaining at 1 h, 5 µM",[15],37%
same,"remaining at 1 h, 5 µM",[16],47%
same,"remaining at 1 h, 5 µM",[17],70%
same,inhibition,Cathepsin S [18],Active
same,IC50,Cathepsin K,> 10000 nM
same,IC50,Cathepsin S [1],3.3 nM
same,IC50,Cathepsin B,> 10000 nM
CCC(NC(=O)[C@@H]1C[C@@H](S(=O)(=O)c2ccccc2)CN1C(=O)CCOC)C(=O)c1nc2ccccc2o1 (stereo partly drawn),IC50,Cathepsin S [1],3.3 nM
CCC(NC(=O)[C@@H]1C[C@@H](S(=O)(=O)c2ccccc2)CN1C(=O)c1ccc(Cl)cc1)C(=O)c1nc2ccccc2o1 (stereo partly drawn),IC50,Cathepsin S [1],2 nM
CCC(NC(=O)[C@@H]1C[C@@H](S(=O)(=O)c2ccccc2)CN1CC(C)=O)C(=O)c1nc2ccccc2o1 (stereo partly drawn),IC50,Cathepsin S [1],45.4 nM
CCC(NC(=O)[C@@H]1C[C@@H](S(=O)(=O)c2ccccc2)CN1C(=O)c1cccc(Cl)c1)C(=O)c1nc2ccccc2o1 (stereo partly drawn),IC50,Cathepsin K,> 1000 nM
same,IC50,Cathepsin S [1],1.1 nM
same,IC50,Cathepsin B,> 1000 nM
CCC(NC(=O)[C@@H]1C[C@@H](S(=O)(=O)c2ccccc2)CN1C(=O)N1CCCC1)C(=O)c1nc2ccccc2o1 (stereo partly drawn),IC50,Cathepsin S [1],3.7 nM
CCC(NC(=O)[C@@H]1C[C@@H](Oc2ccccc2)CN1C(C)=O)C(=O)c1nc2ccccc2o1 (stereo partly drawn),IC50,Cathepsin S [1],> 1000 nM
CCC(NC(=O)[C@@H]1C[C@@H](S(=O)(=O)c2ccccc2)CN1C(C)=O)C(=O)c1nc2ccccc2o1 (stereo partly drawn),IC50,Cathepsin S [1],3.3 nM
CCC(NC(=O)[C@@H]1C[C@@H](S(=O)(=O)c2ccccc2)CN1c1ccccc1)C(=O)c1nc2ccccc2o1 (stereo partly drawn),IC50,Cathepsin S [1],12.4 nM
CC(=O)N1C[C@H](S(=O)(=O)c2ccccc2)C[C@H]1C(=O)NC(C)C(=O)c1nc2ccccc2o1 (stereo partly drawn),IC50,Cathepsin S [1],18.1 nM
